# Assay outcomes (PubChem)
# TCR-CD3 inh – inhibitors of human TCR-CD3 interaction; TAMRA-labeled TCR probe fluorescence, biochemical; inhibition, % at 9.4 µM; 0.37% of 360,000 active; in the data active = inhibition above about 19%;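 note: recombinant mutant TCR 2C K166C tagged with TAMRA read by polarization; 0% = receptor in buffer alone and 100% = receptor with positive control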
# ABHD4 inh – inhibitors of mouse ABHD4; Q8VD66; purified mABHD4, FP-Rh probe fluorescence polarization; inhibition, % at 8.92 µM; 0.54% of 370,000 active; AID 720543;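 active = inhibition exceeding the mean over every tested compound plus 3 SD, cut at about 30% in these data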;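 note: 0% = plate median of compound wells and 100% = S159A mutant with DMSO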
#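 Assay system: mABHD4 protein; medium: HEPES pH 7.0, NaCl, Pluronic buffer; dosing: 8.92 µM, single dose; schedule: 45 min + 60 min at 25 °C; signal: FP readout, ex 525 nm / em 598 nm; read-out: normalized percent inhibition of probe labeling; repeats: single replicate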
# SIAE primary – inhibitors of human sialic acid acetylesterase SIAE. Q9HAT2. SIAE FP-Rh probe binding, fluorescence polarization. inhibition, % at 9.66 µM. 0.69% of 370,000 active. AID 1053197;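 active = inhibition above a cutoff: mean of compounds within the control limits plus 3 SD of those, cut at about 17% in these data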;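 note: 0% = plate median of compound wells and 100% = probe without SIAE protein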
# Target sequence (Q9HAT2 whole entry, looked up): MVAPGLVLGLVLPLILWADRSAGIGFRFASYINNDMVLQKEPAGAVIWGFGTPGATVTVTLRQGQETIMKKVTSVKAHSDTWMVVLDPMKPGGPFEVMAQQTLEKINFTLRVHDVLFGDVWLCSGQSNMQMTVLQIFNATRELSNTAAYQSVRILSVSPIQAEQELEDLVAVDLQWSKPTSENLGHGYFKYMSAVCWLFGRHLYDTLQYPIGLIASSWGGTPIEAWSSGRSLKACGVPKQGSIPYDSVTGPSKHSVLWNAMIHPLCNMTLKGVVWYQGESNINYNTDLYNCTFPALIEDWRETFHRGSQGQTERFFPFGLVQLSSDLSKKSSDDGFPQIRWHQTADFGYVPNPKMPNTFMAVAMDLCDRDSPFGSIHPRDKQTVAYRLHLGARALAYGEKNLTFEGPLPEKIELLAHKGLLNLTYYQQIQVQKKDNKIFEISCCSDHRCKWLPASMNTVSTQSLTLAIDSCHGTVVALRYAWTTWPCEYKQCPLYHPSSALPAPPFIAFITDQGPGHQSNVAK
# PRMT1 FP inh – inhibitors of human PRMT1; recombinant PRMT1, activity-based probe fluorescence polarization; inhibition, % at 2.79 µM; 1.3% of 370,000 active;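 active = inhibition above about 21% made by adding two undisclosed values, limit read from the data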
# rCAG binder-1 – binds r(CAG) RNA repeats | r(CAG) RNA repeat, TO-PRO-1 dye displacement fluorescence | inhibition, % at 3 µM | 1.3% of 370,000 active;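 active = inhibition above the plate cutoff, the mean of all test compounds on that plate plus 3 SD, cut at about 35% in these data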;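 note: 0% = DMSO alone and 100% = 100 µM mitoxantrone as full dye displacement; higher means more dye released from RNA so lower well fluorescence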
# rCAG binder conf – r(CAG) RNA repeat binding, confirmation | shares compounds with rCAG binder-1 | 70% of 4,300 active | inhibition, % at 3 µM | TO-PRO-1 dye displacement fluorescence;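 active = inhibition above a per-plate cutoff, the mean inhibition of sample wells plus 3 SD, cut at about 35% in these data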;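 note: loss of TO-PRO-1 fluorescence as compound displaces dye from 1x1 AA loop RNA; 0% = DMSO only wells and 100% = 100 µM mitoxantrone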
# dCAG dye counter – DNA CAG dye complex inhibition counter-screen; shares compounds with rCAG binder-1; d(CAG) DNA oligo TO-PRO-1 dye displacement, fluorescence; inhibition, % at 3 µM; 94% of 4,300 active; AID 652068;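 active = inhibition above its plate's cutoff, the mean test-well inhibition plus 3 SD, cut at about 4.8% in these data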;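 note: 0% = DNA dye mix with DMSO and 100% = 100 µM mitoxantrone; hits displace the dye from DNA and so lower well fluorescence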
# dCAG dye DR – disrupts DNA CAG TO-PRO-1 complex in dose response. IC50, µM. shares compounds with rCAG binder-1. DNA CAG/GTC duplex TO-PRO-1 dye displacement fluorescence. 20% of 250 active; in the data active = IC50 below about 10 µM
# dCAG DNA bind – DNA CAG dye complex inhibition, late stage dose response; shares compounds with rCAG binder-1; 80% of 30 active; IC50, µM; d(CAG) DNA duplex TO-PRO-1 dye displacement, fluorescence
# rCAG binder-2 – r(CAG) repeat RNA binding, TO-PRO-1 displacement; r(CAG) RNA TO-PRO-1 dye displacement, fluorescence; 100% of 30 active; IC50, µM; shares compounds with rCAG binder-1; AID 720651
# * hit, by the source's call; i = inactive; / = not tested or not shown. Compounds with a hit are over-represented: about 3.3% of the library has one in this group of screens. Unless noted, the rule behind the calls is not given here.
SMILES,TCR-CD3 inh,ABHD4 inh,SIAE primary,PRMT1 FP inh,rCAG binder-1,rCAG binder conf,dCAG dye counter,others
Cc1ccc(Cn2cc(/C=N/Nc3ccc([N+](=O)[O-])cn3)c3ccccc32)cc1,3.4,-2.7,6.7,3.3,6.3,/,/,
CCOc1ccc(-c2cccc(NS(=O)(=O)c3ccccc3[N+](=O)[O-])c2)nn1,-1.0,12.0,5.0,-1.8,34.7*,21.1,8.5*,
Nc1ncnc2c1ncn2C1OC(C(=O)NC2CC2)C(O)C1O (stereo unspecified),0.3,4.3,-1.3,-4.2,1.6,/,/,
O=C(CCSc1ccc(F)cc1)NNC(=O)c1ccc([N+](=O)[O-])cc1,3.8,0.6,-1.2,-5.0,2.2,/,/,
Cc1ccc(NC(=S)N(Cc2ccco2)C2CCN(C(C)C)CC2)cc1,4.8,-3.9,12.6,-3.1,37.1*,0.3,1.2,
Cc1ccc(-n2c(SCC(=O)Nc3ccc(S(=O)(=O)Nc4cc(C)nc(C)n4)cc3)nnc2-c2ccc(C(C)(C)C)cc2)cc1,/,-49.2,-39.5,10.3,43.7*,41.7*,16.3*,
CCCCNS(=O)(=O)/C=C/c1cc2c(cc1CNC(=O)OC(C)(C)C)OCO2,/,-4.2,2.1,-0.2,1.3,/,/,
CN(c1ccc(OCC(=O)Nc2cc(Cl)ccc2C(=O)O)cc1)S(=O)(=O)c1ccc(F)cc1,-5.7,-30.8,-11.3,-2.4,77.2*,74.0*,34.0*,dCAG dye DR=6.17*;dCAG DNA bind=2.52*;rCAG binder-2=1.21*
COc1cc(CCc2ccccc2)c(C(=O)O)c(O)c1CC=C(C)C,-3.6,-73.6,5.0,4.1,79.3*,77.0*,40.9*,
COc1ccc2c(c1)CCCN2C(=O)C1CCCN(S(=O)(=O)c2ccc(C)c(C)c2)C1 (stereo unspecified),/,-1.3,1.3,-0.4,5.0,/,/,
C=CCNC(=O)N1CCN(Cc2nc3ccccc3c(=O)[nH]2)CC1,/,6.3,4.3,-2.1,0.0,/,/,
CCN(CC)S(=O)(=O)c1ccc(NC(=S)Nc2ccccc2)cc1,3.6,1.0,9.9,0.1,5.5,/,/,
COc1cccc(-n2c(C)cc(/C=C3/C(=N)N4C(=NC3=O)SN=C4S(C)(=O)=O)c2C)c1,0.8,-2.3,-14.7,6.1,65.4*,78.9*,49.5*,
O=C(C1CCCN1S(=O)(=O)c1cccs1)N1CCc2ccccc2C1 (stereo unspecified),/,0.3,-2.4,8.2,3.5,/,/,
COc1ccc(Cn2ccc3ccc(-c4ccc5ccn(Cc6cccc(F)c6)c5c4)cc32)cc1,/,4.8,-3.5,7.1,21.2,/,/,
COc1cc(NS(=O)(=O)c2ccc(NC(=S)NC(=O)/C=C/c3ccco3)cc2)ncn1,11.0,8.6,-9.7,18.6,56.7*,47.9*,15.9*,
CC(C)CCN1C(=O)c2ccc(C(=O)Nc3ccc(O)cc3C(=O)O)cc2C1=O,-3.0,17.2,-10.2,-4.3,98.1*,84.2*,51.4*,
Cc1nn(-c2ccccc2)c(Cl)c1/C=N/NC(=O)c1ccccc1NS(=O)(=O)c1cccs1,-2.5,-0.2,-1.7,1.5,76.1*,79.7*,44.8*,
Cc1ccc(-c2[nH]nc(N)c2N=Nc2ccccc2C)cc1,-2.0,17.4,12.5,0.9,32.4,/,/,
Fc1ccc(-c2n[nH]c(=S)n2N=Cc2ccc(-c3ccccc3)cc2)cc1,/,3.7,-1.6,5.8,43.9*,39.6*,16.1*,
O=C(O)c1c2c(nc3ccc(S(=O)(=O)N4CCC(C(=O)NC5CCCCCC5)CC4)cc13)CCCC2,-1.8,24.1,-0.3,11.4,36.0*,40.7*,13.3*,
COC(=O)c1sc(S(=O)(=O)Nc2ccc(C)cc2)c(C(=O)OC)c1C,0.0,-0.5,6.9,-1.5,13.9,/,/,
Cn1c2ccccc2c2cc(/C=C(\NC(=O)c3ccccc3)C(=O)O)ccc21,5.0,3.6,-4.4,1.9,37.0*,26.3,8.0*,
C[n+]1c(/C=C/c2ccc3c(c2)OCO3)ccc2ccccc21,-0.3,5.4,0.1,1.5,-6.8,/,/,
CCCOc1ccc(C(=O)Nc2ccc(S(=O)(=O)Nc3onc(C)c3C)cc2)cc1,-1.8,-1.0,3.1,-0.2,48.7*,28.1,5.2*,
SMILES,TCR-CD3 inh,ABHD4 inh,SIAE primary,PRMT1 FP inh,rCAG binder-1,rCAG binder conf,dCAG dye counter,others
Brc1ccc(CSc2nnc(SCc3ccccc3)s2)cc1,/,0.4,-1.5,3.1,2.6,/,/,
C/C(=N\NC(=O)c1ccc(-c2ccccc2)cc1)c1ccco1,4.2,0.8,-3.4,4.8,8.8,/,/,
N=C1C2=C3Sc4ccccc4N3CCCC2=NN1c1cccc(S(=O)(=O)O)c1,-1.2,11.4,1.1,2.8,38.4*,47.2*,10.5*,
CC(C)CCN1C(=O)c2ccc(C(=O)Nc3ccccc3C(=O)O)cc2C1=O,8.7,-3.7,-25.5,0.4,54.8*,80.3*,51.1*,
Fc1ccc(-c2nc3c(Cl)cc(C(F)(F)F)cn3c2Cc2cccc(Cl)c2)cc1,-1.8,-77.0,-13.6,3.7,38.0*,5.0,4.6*,
CCCCOc1ccc(Nc2cc(Cl)ccc2C(=O)O)cn1,7.1,-0.9,6.2,3.0,70.4*,63.7*,15.9*,
CCn1nc(C)cc1-c1nnc(SCC(=O)Nc2ccccc2)n1CCCOC,-7.2,1.2,-7.1,2.2,-8.8,/,/,
Cc1n[nH]c(=O)c2c(NC(=O)CSc3nn(-c4ccc(F)cc4)c(=S)s3)oc(C)c12,1.7,5.2,-2.7,15.1,39.7*,28.2,12.5*,
CCCN1C(=O)/C(=C/c2ccccc2OCc2ccc(C(=O)O)cc2)NC1=S,-3.4,-29.7,-13.4,0.6,39.1*,34.5,8.1*,
CCC(CC)C1=NN2C(=N)/C(=C/c3ccc(OC(=O)c4ccco4)cc3)C(=O)N=C2S1,0.2,0.7,-0.2,2.4,42.2*,46.4*,12.0*,
CCOC(=O)[C@]12CCCCC/C=C\1N(Cc1ccc(OC)cc1)C(=O)[C@H]2CC(=O)N1CCSCC1,/,-5.6,0.9,0.5,4.1,/,/,
